# The list is not random: actives were taken first. Their share in the collection is about 5.4%.
# SKKanGAS inh – SKKanGAS growth inhibition; actives 1.3% (n = 300,000); inhibition, % at 7.5 µM; AID 1662; S. pyogenes SKKanGAS, kanamycin growth, BacTiter-Glo, 6 h;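 active = mean replicate score, as percent of positive control median, at least 50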;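 also: strain carries kanamycin resistance gene driven by streptokinase promoter and grows in 40 µg/ml kanamycin; loss of luminescence reflects streptokinase promoter inhibition or plain growth inhibition; 0% = median of DMSO wells and 100% = positive control at its reference dose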
# aSyn 5UTR inh – 5' untranslated region of α-synuclein, MLPCN primary screen; alpha-synuclein 5'UTR reporter, inhibitor activity; inhibition, % (tested at 7.5 µM); actives 0.82% (n = 300,000); AID 1813; in the data active = inhibition above about 60%;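 also: H4 neuroglioblastoma cells stably carrying SNCA 5'UTR luciferase fusion; 0% = DMSO wells and 100% = positive control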
# CSC inhib – cancer stem cell inhibition; cancer stem cell-like cells viability, luminescence; inhibition, % at 7.5 µM; actives 1.1% (n = 300,000); in the data active = inhibition above about 75%; tested in HMLE shEcad cells
# Mdm2 MdmX PPI – inhibitors of human Mdm2/MdmX interaction | O15151+Q00987 | SaOS-2 split-luciferase Mdm2/MdmX complementation, luminescence | inhibition, % at 8 µM | actives 3% (n = 330,000) | AID 485346;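 active = inhibition of at least 50% at 8 µM in the primary screen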
# T cruzi repl – blocks replication of Trypanosoma cruzi; AID 1885; actives 1.4% (n = 300,000); inhibition, % (test concentration not listed); T. cruzi beta-gal in NIH3T3, luminescence, 90 h;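 active = mean inhibition across valid replicates above about 55%, limit read from the data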;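 also: signal also drops with host cell toxicity which is not excluded here; 0% = plate median of DMSO wells and 100% = zero luminescence signal; higher percent means less beta-gal luminescence so fewer parasites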
#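 Incubation – ≥90 h infection period, 3 h prior cell attachment · System – NIH/3T3 fibroblasts plus reporter T. cruzi · Doses – compound pinned at 50 nL/well, DMSO · Read-out basis – percent inhibition of parasite-derived β-gal signal · Signal – luminescent β-galactosidase signal after 60 min lysis · Also added – 5000 T. cruzi trypomastigotes/well · Medium – Low-serum DMEM with 2% FBS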
# The depositor's hits bear a star; ? = inconclusive; / = no result given.
SMILES,SKKanGAS inh,aSyn 5UTR inh,CSC inhib,Mdm2 MdmX PPI,T cruzi repl
C#CCOCCOCCOCCNc1nc(N2CCN(C(=O)[C@H](CCC(=O)O)n3cc(C(N)[C@H](C)CC)nn3)CC2)nc(N2CCN(C(=O)[C@H](CCC(=O)O)n3cc(C(N)[C@H](C)CC)nn3)CC2)n1 (some centres undefined),-2,11,11,17,-8
O=[N+]([O-])c1cc([N+](=O)[O-])c2n[nH]c(-c3ccccc3)c2c1,-5,2,4,7,71*
COc1ccc(C(=O)NCc2c(C)nn(Cc3ccccc3)c2C)cc1S(=O)(=O)N1CCOCC1,/,/,/,8,/
O=C(CSc1nc2ccccc2c(=O)n1NC(=O)Cc1ccccc1)NCc1ccccc1Cl,10,-8,-4,-19,27
CC(C)(C)c1ccc(OCCCCCCN2CCNCC2)cc1,-3,0,64,26,7
CCn1nnc2cc(C(=O)Nc3cc(OC)cc(OC)c3)ccc21,39,-57,/,3,-8
O=C(/C=C/c1ccc([N+](=O)[O-])s1)N1CCN(c2ccccc2)CC1,4,-47,16,16,59*
CCSc1ncc(/C=N/Nc2ccc(Cl)cc2)n1C,4,-181,93*,-193,34
Cc1ccc(C(=O)/C=C/C(=O)c2ccc(C)cc2)cc1,62*,-8,64,44,20
CC[C@]12c3[nH]c4cc(-c5ccco5)ccc4c3CCN1C(=O)[C@@H](CC(=O)NC/C=C(\C)CCC=C(C)C)C[C@@H]2C(=O)N1CCN(C(=O)C2CC2)CC1,/,/,/,37,/
CCCC(O)(c1ccc(Br)cc1)C(CN1CCOCC1)c1ccc(Cl)cc1 (centres undefined),?,3,93*,24,-7
O=C(CNc1cccc2ccccc12)N/N=C/c1ccc[nH]1,50*,12,35,-11,-17
CC12CCC(C/C1=N\N=C1\NC(=O)/C(=C\c3cccc(Br)c3)S1)C2(C)C (centres undefined),104*,13,105*,17,19
O=C(Nc1cccc([N+](=O)[O-])c1)c1ccncc1,2,-7,13,-13,3
CSc1ccc(S(=O)(=O)NCC(=O)OCC(=O)N2CCCCC2C)cc1[N+](=O)[O-] (centres undefined),6,0,2,14,-6
O=C(COC(=O)/C=C/c1ccccc1F)Nc1nnc(-c2ccccc2)o1,68*,-13,-3,22,-6
Cc1cc(=O)[nH]c(SCC(=O)Nc2cccc(S(=O)(=O)N3CCOCC3)c2)n1,/,/,-11,17,/
CC(=C/c1ccc(C(C)C)cc1)/C=N/NC(=O)CSc1ccccn1,68*,-164,-10,-9,20
CCNc1nc(SCCOc2ccc(C)cc2)nc(N(C)C)n1,2,29,53,38,20
CC(=O)c1ccc(NC(=O)Nc2cccc3ccccc23)cc1,/,/,-4,-14,/
CC(C)c1ccc(O)c(NC(=S)NC(=O)c2ccc3c(c2)OCO3)c1,60*,-124,22,18,-18
CCOC(=O)N1CCN(CC(O)COCCC23CC4CC(CC(C4)C2)C3)CC1 (centres undefined),-4,13,26,9,68*
CCN1C(=O)C(CC(=O)Nc2ccc(OC)cc2)N(CCCN2CCN(c3ccc(F)cc3)CC2)C1=S (centres undefined),-4,17,81*,28,16
O=C(Nc1cccc(-c2cn3ccccc3n2)c1)c1cnccn1,-7,-87,1,-31,-9
COc1ccc2nc(C3CCCCC3)nc(C3CCCCC3)c2c1,90*,34,-4,15,10
SMILES,SKKanGAS inh,aSyn 5UTR inh,CSC inhib,Mdm2 MdmX PPI,T cruzi repl
CCCc1cc(-c2[nH]ncc2-c2ccc3c(c2)OCCCO3)c(O)cc1O,-6,-25,95*,21,19
Cc1nn(Cc2ccc(Cl)cc2)c(C)c1NC(=O)CCCn1nc([N+](=O)[O-])c(Cl)c1C,5,27,-2,8,57*
CN(C)c1nc(NCc2ccccc2)nc(N/N=C/c2ccc(Cl)cc2Cl)n1,24,6,4,-37,27
Cc1ccc(N=Cc2cccc(O)c2O)c(C)c1,57*,-62,?,-8,?
COc1cccc(-c2sc3ccc(OC)cc3c2C#CCCO)c1,/,/,116*,26,/
COc1ccc(S(=O)(=O)N2CCC(C)CC2)cc1OC,-3,1,-15,30,-14
Cc1nc(SCc2nc3ccc([N+](=O)[O-])cc3[nH]2)c2oc3ccccc3c2n1,/,/,/,42,/
CC(C)(C)c1cc(NCc2ccccn2)n2ncc(-c3ccc(Cl)cc3)c2n1,85*,17,56,45,23
Cc1ccc2[nH]c(=O)c(CN(CCCN(C)C)C(=S)NCCc3ccccc3)cc2c1,-2,3,7,31,84*
Cc1ccc(CN2C(=O)/C(=C\c3ccc(C(=O)NCc4cccnc4)cc3)Oc3ccccc32)cc1,7,101*,108*,9,-7
O=C(N/N=C\c1cc(Br)cs1)C1COc2ccccc2O1 (centres undefined),2,-127,/,37,-8
C=CC[n+]1c(-c2ccc(C)cc2)csc1Nc1ccc(NC(C)=O)cc1,-2,100*,/,/,2
